Assay [1] deals with Staphylococcus aureus. Put plainly: Bacteriostatic activity against methicillin-resistant Staphylococcus aureus MN8-USA200 assessed as inhibition of bacterial growth by microtiter broth dilution method. Format: functional, organism-based.
Assay [2] has as its system Staphylococcus aureus. In words: Antibiotic activity against methicillin-resistant Staphylococcus aureus MN8-USA200 assessed as inhibition of bacterial growth incubated for 16 hrs by microtiter broth dilution method. Format: functional. The method, boiled down:
(§1)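 Microtiter broth dilution assay in liquid medium, run alongside MBC determination, against a Gram-positive panel; the MIC was read as growth inhibition.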

Assay [3] concerns Pseudomonas aeruginosa. Put plainly: Bacteriostatic activity against Pseudomonas aeruginosa PA01 assessed as inhibition of bacterial growth by microtiter broth dilution method. In kind it is functional, organism-based.
Assay [4] relates to Staphylococcus aureus. Put plainly: Antibiotic activity against methicillin-resistant Staphylococcus aureus LAC-Fitz-USA300 assessed as inhibition of bacterial growth incubated for 16 hrs by microtiter broth dilution method. In kind it is functional. The method, boiled down: as §1
In assay [5] the test system is Staphylococcus aureus. Put plainly: Antibiotic activity against methicillin-resistant Staphylococcus aureus IA116-USA100 assessed as inhibition of bacterial growth incubated for 16 hrs by microtiter broth dilution method. In kind it is functional. An outline of the steps:
as §1

Assay [6] has as its system Enterococcus faecalis. In words: Bacteriostatic activity against vancomycin resistant Enterococcus faecalis NJ3 assessed as inhibition of bacterial growth by microtiter broth dilution method. In kind it is functional, organism-based.
Assay [7] concerns Staphylococcus aureus. Put plainly: Inhibition of ClpX/ClpP activity in methicillin-resistant Staphylococcus aureus USA300 assessed as increase in urease activation incubated of overnight by phenol red dye based microplate reader analysis. The method, boiled down: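 Cell-based ClpXP readout in MRSA USA300 grown in Christensen's urea medium with phenol red indicator. ClpXP inhibition raises urease activity, which hydrolyses urea and releases ammonia, and the rising pH turns the medium from yellow to red. Minimum effective concentration (MEC) was taken as the lowest level that raised urease activity above background.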

Assay [8] relates to Staphylococcus aureus. Put plainly: Bacteriostatic activity against methicillin-resistant Staphylococcus aureus MW2-USA400 assessed as inhibition of bacterial growth by microtiter broth dilution method. In kind it is functional, organism-based.
The subject of assay [9] is Pseudomonas aeruginosa. Put plainly: Antibiotic activity against Pseudomonas aeruginosa PA01 assessed as inhibition of bacterial growth incubated for 16 hrs by microtiter broth dilution method. In kind it is functional.
Assay [10] can be described thus: Inhibition of C-terminal His tagged Bacillus subtilis ClpY/ClpQ expressed in Escherichia coli BL21 (DE3) using Cbz-Gly-Gly-Leu-AMC as peptide substrate by Cheng-prusoff equation analysis. An outline of the steps: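 Recombinant purified B. subtilis ClpYQ was used for inhibition kinetics. Peptide hydrolysis of the fluorogenic substrate Cbz-GGL-AMC at 100 μM was followed over a range of compound concentrations to give a dose-response curve.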

In assay [11] the test system is Staphylococcus aureus. Put plainly: Bacteriostatic activity against methicillin-resistant Staphylococcus aureus IA116-USA100 assessed as inhibition of bacterial growth by microtiter broth dilution method. In kind it is functional, organism-based.
Assay [12] concerns Enterococcus faecalis. Put plainly: Antibiotic activity against vancomycin resistant Enterococcus faecalis NJ3 assessed as inhibition of bacterial growth incubated for 16 hrs by microtiter broth dilution method. In kind it is functional. An outline of the steps:
as §1

The subject of assay [13] is Staphylococcus aureus. In words: Antibiotic activity against methicillin-resistant Staphylococcus aureus MW2-USA400 assessed as inhibition of bacterial growth incubated for 16 hrs by microtiter broth dilution method. In kind it is functional. An outline of the steps:
as §1

The subject of assay [14] is Staphylococcus aureus. In words: Bacteriostatic activity against methicillin-resistant Staphylococcus aureus LAC-Fitz-USA300 assessed as inhibition of bacterial growth by microtiter broth dilution method. In kind it is functional, organism-based.

≈ marks a conversion by molar mass, not a printed value. Calls of active or inactive are those of the source. The calls are words filed in the database; no cut-off is given here.

Turning to `CCCCCCc1c(O)c(Cl)cc2c1OC1(C2=O)C(Cl)=C(Cl)C(=O)N1Cc1ccc(C)cc1` (stereo not given), the outcome in assay [1], in assay [3], in assay [6], in assay [8], in [11] and in assay [14] was Active. Also, the minimum inhibitory concentration (MIC) is 0.5 µg/mL (≈ 0.983 µM) in assay [2]; 0.5 µg/mL (≈ 0.983 µM) in [4]; 1 µg/mL (≈ 1.97 µM) in [5]; greater than 32 µg/mL in assay [9]; 1 µg/mL (≈ 1.97 µM) in [12]; 0.5 µg/mL (≈ 0.983 µM) in assay [13]. Moreover, in assay [7], the MEC was found to be 0.25 µg/mL. In addition, the affinity in assay [10], expressed as Ki, was 0.15 µM.
For the compound `CCCCCCc1c(O)c(Cl)cc2c1OC1(C2=O)C(Cl)=C(Cl)C(=O)N1Cc1ccc(C(F)(F)F)cc1` (stereo not given), the result in [1], in [3], in [6], in [8], in assay [11] and in assay [14] was Active. Besides, the MIC was 2 µg/mL (≈ 3.55 µM) in [2]; 2 µg/mL (≈ 3.55 µM) in assay [4]; 2 µg/mL (≈ 3.55 µM) in [5]; greater than 32 µg/mL in assay [9]; 2 µg/mL (≈ 3.55 µM) in [12]; 2 µg/mL (≈ 3.55 µM) in assay [13]. For the same compound, in [7], the MEC worked out at 1 µg/mL. For the same compound, affinity in assay [10] was put at a Ki of 0.57 µM.
In the case of `Cc1c(O)c(Cl)cc2c1OC1(C2=O)C(Cl)=C(Cl)C(=O)N1Cc1ccccc1` (stereo not given), the result in [1], in [3], in assay [6], in assay [8], in [11] and in [14] was Active. Further, the MIC in assay [2] is greater than 32 µg/mL; in assay [4] it was 32 µg/mL (≈ 75.4 µM); in [5], greater than 32 µg/mL; in assay [9], greater than 32 µg/mL; in assay [12], greater than 32 µg/mL; in assay [13], 32 µg/mL (≈ 75.4 µM).
As to `C=CCN1C(=O)C(Cl)=C(Cl)C12Oc1c(cc(Cl)c(O)c1CCCCCC)C2=O` (stereo not given), the result in assay [1], in assay [3], in assay [6], in assay [8], in assay [11] and in assay [14] was Active. Besides, the minimal inhibitory concentration (MIC) is 4 µg/mL (≈ 8.99 µM) in [2]; 4 µg/mL (≈ 8.99 µM) in assay [4]; 4 µg/mL (≈ 8.99 µM) in assay [5]; greater than 32 µg/mL in [9]; 8 µg/mL (≈ 18 µM) in [12]; 4 µg/mL (≈ 8.99 µM) in assay [13].
Turning to `CCCCCCN1C(=O)C(Cl)=C(Cl)C12Oc1c(cc(Cl)c(O)c1C)C2=O` (stereo not given), the result in assay [1], in assay [3], in assay [6], in assay [8], in assay [11] and in assay [14] was Active. Moreover, the MIC was 4 µg/mL (≈ 9.55 µM) in assay [2]; 4 µg/mL (≈ 9.55 µM) in assay [4]; 4 µg/mL (≈ 9.55 µM) in assay [5]; greater than 32 µg/mL in [9]; 8 µg/mL (≈ 19.1 µM) in assay [12]; 8 µg/mL (≈ 19.1 µM) in assay [13].
For `CCCCCCc1c(O)c(Cl)cc2c1OC1(C2=O)C(Cl)=C(Cl)C(=O)N1Cc1ccccc1` (stereo not given), the outcome in [1], in [3], in assay [6], in [8], in assay [11] and in assay [14] was Active. Moreover, the MIC in assay [2] is 1 µg/mL (≈ 2.02 µM); in assay [4], 1 µg/mL (≈ 2.02 µM); in assay [5], 1 µg/mL (≈ 2.02 µM); in [9], greater than 32 µg/mL; in assay [12], 2 µg/mL (≈ 4.04 µM); in [13], 2 µg/mL (≈ 4.04 µM). In assay [7], the MEC is 0.25 µg/mL. The compound further displayed a Ki in assay [10] of 0.58 µM.
As for `C=CCN1C(=O)C(Cl)=C(Cl)C12Oc1c(cc(Cl)c(O)c1C)C2=O` (stereo not given), the outcome in assay [1], in assay [3], in assay [6], in assay [8], in assay [11] and in assay [14] was Active. In addition, the MIC in [2], in assay [4], in assay [5], in assay [9], in assay [12] and in [13] was greater than 32 µg/mL in each case.
Take `CCCCCCCCCCCCN1C(=O)C(Cl)=C(Cl)C12Oc1c(cc(Cl)c(O)c1CCCCCC)C2=O` (stereo not given): the result in assay [1], in assay [3], in assay [6], in [8], in assay [11] and in assay [14] was Active. The MIC is 16 µg/mL (≈ 27.9 µM) in [2]; 16 µg/mL (≈ 27.9 µM) in assay [4]; 8 µg/mL (≈ 14 µM) in assay [5]; greater than 32 µg/mL in assay [9]; 8 µg/mL (≈ 14 µM) in [12]; 8 µg/mL (≈ 14 µM) in [13].
As to `Cc1c(O)c(Cl)cc2c1OC1(C2=O)C(Cl)=C(Cl)C(=O)N1Cc1ccc(C(F)(F)F)cc1` (stereo not given), the outcome in assay [1], in assay [3], in assay [6], in assay [8], in assay [11] and in [14] was Active. The MIC in assay [2] was 16 µg/mL (≈ 32.5 µM); in [4] it was 16 µg/mL (≈ 32.5 µM); in [5], 16 µg/mL (≈ 32.5 µM); in assay [9], greater than 32 µg/mL; in [12], 32 µg/mL (≈ 65 µM); in assay [13], 16 µg/mL (≈ 32.5 µM).
For `Cc1c(O)c(Cl)cc2c1OC1(C2=O)C(Cl)=C(Cl)C(=O)N1C` (stereo not given), the outcome in assay [1], in assay [3], in assay [6], in assay [8], in assay [11] and in assay [14] was Active. The MIC in assay [2], in assay [4], in assay [5], in assay [9], in [12] and in assay [13] was greater than 32 µg/mL each time.
Regarding `CCCCCCCCCCCCN1C(=O)C(Cl)=C(Cl)C12Oc1c(cc(Cl)c(O)c1C)C2=O` (stereo not given), the result in assay [1], in assay [3], in assay [6], in [8], in assay [11] and in assay [14] was Active. In addition, the MIC in [2] is 2 µg/mL (≈ 3.98 µM); in assay [4], 1 µg/mL (≈ 1.99 µM); in assay [5], 2 µg/mL (≈ 3.98 µM); in assay [9], greater than 32 µg/mL; in assay [12], 0.5 µg/mL (≈ 0.994 µM); in assay [13], 2 µg/mL (≈ 3.98 µM). Further, in assay [7], the MEC turned out to be 0.5 µg/mL. In addition, the Ki in [10] worked out at 1 µM.

The values above are taken from ChEMBL document CHEMBL5104117, “Armeniaspirol analogues with more potent Gram-positive antibiotic activity show enhanced inhibition of the ATP-dependent proteases ClpXP and ClpYQ” (RSC Med Chem, 2022).
